Data as given in ChEMBL document CHEMBL5649170, “Sustained microglial depletion with CSF1R inhibitor impairs parenchymal plaque development in an Alzheimer's disease model” (Nat Commun, 2019).
Activity calls are given as the source filed them. The rule behind the calls is not given here.

Key:
[1] = Drug concentration in 5XFAD mouse plasma at 600 ppm administered as rodent chow starting from 1.5 months and measured after 5 months; format: ADME, cell-free; conditions: route po, time 3.5 months
In short: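 WT or 5xFAD mice were fed PLX3397 in AIN-76A chow at 600 ppm or 75 ppm from 1.5 to 5 months of age. Terminal brain and plasma drug concentrations were determined at study end.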

Mus musculus [2] = test: Effect on APP processing pathway in 5XFAD mouse assessed as PS1 protein signal intensity in cortex at 1200 ppm administered as rodent starting from 1.5 months and measured after 7 months (reference value: 64.603 to 143.235 %); format: functional; conditions: route po, time 5.5 months, 4015 h
[3] = AUC (0 to 24 hrs) in 5XFAD mouse plasma at 1200 ppm administered as rodent chow for 180 days; format: ADME, cell-free; conditions: route po, time 180 day
[4] = Cmax in female rat at 45 mg/kg, po administered as single dose via gavage; format: ADME, organism-based; conditions: in vivo
[5] = Effect on ccl6 gene expression in 5XFAD mouse thalamus at 1200 ppm administered as rodent chow starting from 1.5 months and measured after 7 months by RNA-Seq analysis (reference value: 3.667 to 7.093 RPKM); format: functional; conditions: route po, time 5.5 months, 4015 h
[6] = biological target: Death-associated protein kinase 1 (Homo sapiens, UniProt P53355); test: Inhibition of DAPK1 (unknown origin)
Chain of Death-associated protein kinase 1 (P53355 whole entry): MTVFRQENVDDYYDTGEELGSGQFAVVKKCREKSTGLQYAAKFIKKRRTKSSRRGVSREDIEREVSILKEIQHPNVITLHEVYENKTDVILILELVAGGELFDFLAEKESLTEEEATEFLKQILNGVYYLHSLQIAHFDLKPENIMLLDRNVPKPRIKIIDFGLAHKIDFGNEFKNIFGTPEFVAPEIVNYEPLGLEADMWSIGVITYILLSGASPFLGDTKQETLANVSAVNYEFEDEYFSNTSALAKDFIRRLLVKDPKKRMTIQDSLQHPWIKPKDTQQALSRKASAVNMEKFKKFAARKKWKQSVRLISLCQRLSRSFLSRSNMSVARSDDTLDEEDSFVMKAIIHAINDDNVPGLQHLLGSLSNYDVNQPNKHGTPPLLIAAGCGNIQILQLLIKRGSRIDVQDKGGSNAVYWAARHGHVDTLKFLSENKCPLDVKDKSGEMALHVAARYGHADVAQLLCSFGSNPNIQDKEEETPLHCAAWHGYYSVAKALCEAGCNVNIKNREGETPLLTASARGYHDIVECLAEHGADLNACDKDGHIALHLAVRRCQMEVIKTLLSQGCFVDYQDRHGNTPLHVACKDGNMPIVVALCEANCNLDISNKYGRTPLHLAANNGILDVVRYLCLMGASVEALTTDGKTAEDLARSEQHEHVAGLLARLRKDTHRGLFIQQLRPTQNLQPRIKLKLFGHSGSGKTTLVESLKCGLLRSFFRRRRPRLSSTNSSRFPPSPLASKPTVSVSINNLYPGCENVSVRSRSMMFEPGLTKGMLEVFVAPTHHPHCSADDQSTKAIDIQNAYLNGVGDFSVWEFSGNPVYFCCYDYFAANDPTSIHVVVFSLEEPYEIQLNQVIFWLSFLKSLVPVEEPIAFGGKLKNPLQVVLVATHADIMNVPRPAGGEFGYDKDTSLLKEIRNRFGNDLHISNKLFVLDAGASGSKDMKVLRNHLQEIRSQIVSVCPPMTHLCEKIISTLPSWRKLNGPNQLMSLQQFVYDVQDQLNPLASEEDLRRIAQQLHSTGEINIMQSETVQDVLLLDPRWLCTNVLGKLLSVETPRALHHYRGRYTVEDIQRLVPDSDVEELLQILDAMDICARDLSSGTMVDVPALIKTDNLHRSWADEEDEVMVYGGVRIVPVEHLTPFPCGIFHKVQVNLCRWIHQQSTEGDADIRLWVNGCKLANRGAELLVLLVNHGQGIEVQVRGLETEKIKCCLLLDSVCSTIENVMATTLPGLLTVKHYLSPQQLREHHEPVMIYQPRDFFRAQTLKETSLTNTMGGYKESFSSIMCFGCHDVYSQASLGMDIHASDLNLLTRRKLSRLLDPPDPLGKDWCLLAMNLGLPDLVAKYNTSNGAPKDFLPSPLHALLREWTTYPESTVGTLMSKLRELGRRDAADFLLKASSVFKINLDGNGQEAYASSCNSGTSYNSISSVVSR

[7] = biological target: Tyrosine-protein kinase ABL1 (Homo sapiens, UniProt P00519); test: Inhibition of ABL1 (unknown origin)
[8] = biological target: Dual specificity protein kinase CLK2 (Homo sapiens, UniProt P49760); test: Inhibition of CLK2 (unknown origin)
Chain of Dual specificity protein kinase CLK2 (P49760 whole entry): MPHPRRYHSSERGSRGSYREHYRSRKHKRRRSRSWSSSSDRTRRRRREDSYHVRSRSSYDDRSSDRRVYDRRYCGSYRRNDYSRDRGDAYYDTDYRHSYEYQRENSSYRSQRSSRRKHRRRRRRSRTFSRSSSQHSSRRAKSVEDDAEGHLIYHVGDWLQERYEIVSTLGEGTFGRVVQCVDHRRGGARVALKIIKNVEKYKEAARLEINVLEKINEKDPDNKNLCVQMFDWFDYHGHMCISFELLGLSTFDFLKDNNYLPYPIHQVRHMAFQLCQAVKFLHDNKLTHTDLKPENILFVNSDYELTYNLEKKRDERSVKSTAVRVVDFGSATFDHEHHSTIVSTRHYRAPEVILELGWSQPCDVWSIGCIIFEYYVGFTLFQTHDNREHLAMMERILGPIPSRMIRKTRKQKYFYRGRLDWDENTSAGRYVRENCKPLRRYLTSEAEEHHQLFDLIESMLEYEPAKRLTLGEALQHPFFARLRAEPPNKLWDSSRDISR

[9] = biological target: Tyrosine-protein kinase receptor UFO (Homo sapiens, UniProt P30530); test: Inhibition of AXL (unknown origin)
Chain of Tyrosine-protein kinase receptor UFO (P30530 whole entry): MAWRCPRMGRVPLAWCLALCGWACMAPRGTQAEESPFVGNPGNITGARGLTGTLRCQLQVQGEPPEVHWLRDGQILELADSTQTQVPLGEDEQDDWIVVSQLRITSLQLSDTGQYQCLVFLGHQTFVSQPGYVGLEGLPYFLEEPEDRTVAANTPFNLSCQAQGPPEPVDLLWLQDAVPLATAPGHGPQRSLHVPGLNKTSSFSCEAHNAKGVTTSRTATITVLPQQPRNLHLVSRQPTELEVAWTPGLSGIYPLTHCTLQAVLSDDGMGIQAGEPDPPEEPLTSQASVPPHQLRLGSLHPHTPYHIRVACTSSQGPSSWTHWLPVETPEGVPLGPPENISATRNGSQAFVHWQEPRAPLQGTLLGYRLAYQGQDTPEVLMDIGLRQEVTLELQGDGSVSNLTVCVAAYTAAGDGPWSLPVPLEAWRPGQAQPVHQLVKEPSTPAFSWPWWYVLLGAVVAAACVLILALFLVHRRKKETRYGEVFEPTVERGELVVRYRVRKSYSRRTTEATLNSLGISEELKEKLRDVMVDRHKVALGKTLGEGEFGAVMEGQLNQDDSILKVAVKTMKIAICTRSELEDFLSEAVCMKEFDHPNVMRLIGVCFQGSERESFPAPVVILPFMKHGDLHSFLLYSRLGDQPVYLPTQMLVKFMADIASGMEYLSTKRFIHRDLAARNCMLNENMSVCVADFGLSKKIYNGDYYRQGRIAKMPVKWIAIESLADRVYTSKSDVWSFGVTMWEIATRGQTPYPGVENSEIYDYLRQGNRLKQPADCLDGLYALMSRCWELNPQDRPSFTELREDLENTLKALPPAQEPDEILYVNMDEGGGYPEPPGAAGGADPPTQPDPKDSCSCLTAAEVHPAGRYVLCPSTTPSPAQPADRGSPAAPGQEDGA

Mus musculus [10] = test: Antialzheimer activity in 5XFAD mouse assessed as microglial elimination in thalamus at 1200 ppm administered as rodent chow for 10 weeks by Thio-S staining based confocal microscopic analysis; format: functional, organism-based; conditions: route po
In short: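 1.5-month-old 5xFAD mice fed 1200 ppm PLX5622 chow for 10 weeks; free-floating sections stained with Thio-S and immunolabeled for IBA1 (5% normal serum/0.2% Triton X-100 block, 60 min); confocal imaging of cortex and thalamus to assess remaining microglia.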

[11] = Drug concentration in mouse plasma at 300 ppm administered as rodent chow for 14 days; format: ADME, cell-free; conditions: route po, time 14 day
Mus musculus [12] = test: Antialzheimer activity in 5XFAD mouse assessed as iron reactivity by measuring hemosiderin intensity of prussian blue staining in thalamus at 1200 ppm administered as rodent chow starting from 1.5 months and measured after 4 months by confocal microscopic analysis (reference value: 0.1 to 4.094 a.u.); format: functional; conditions: route po, time 2.5 months, 1825 h
In short: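 Wild-type or 5xFAD mice fed PLX5622 (1200 ppm) in AIN-76A chow from 1.5 months of age, examined in 4- and 7-month-old cohorts. Brain sections stained with a Prussian blue kit per kit instructions to detect iron deposits (microbleeds).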

Mus musculus [13] = test: Antialzheimer activity in 5XFAD mouse assessed as number of Iba positive cells per FOV in retro spinal cortex at 1200 ppm administered as rodent chow starting from 1.5 months and measured after 4 months (reference value: 210 to 529); format: functional; conditions: route po, time 2.5 months, 1825 h
Mus musculus [14] = test: Prevention of Tgfb1 gene upregulation in 5XFAD mouse hippocampus at 1200 ppm administered as rodent chow starting from 1.5 months and measured after 7 months by Nanostring analysis; format: functional, tissue-based; conditions: route po, time 5.5 months
[15] = Volume of distribution at steady state in female rat at 1.13 mg/kg, iv administered as single dose; format: ADME, organism-based; conditions: in vivo, read-out: Vdss
[16] = biological target: Platelet-derived growth factor receptor alpha (Homo sapiens, UniProt P16234); test: Inhibition of PDGFRA (unknown origin)
Chain of Platelet-derived growth factor receptor alpha (P16234 whole entry): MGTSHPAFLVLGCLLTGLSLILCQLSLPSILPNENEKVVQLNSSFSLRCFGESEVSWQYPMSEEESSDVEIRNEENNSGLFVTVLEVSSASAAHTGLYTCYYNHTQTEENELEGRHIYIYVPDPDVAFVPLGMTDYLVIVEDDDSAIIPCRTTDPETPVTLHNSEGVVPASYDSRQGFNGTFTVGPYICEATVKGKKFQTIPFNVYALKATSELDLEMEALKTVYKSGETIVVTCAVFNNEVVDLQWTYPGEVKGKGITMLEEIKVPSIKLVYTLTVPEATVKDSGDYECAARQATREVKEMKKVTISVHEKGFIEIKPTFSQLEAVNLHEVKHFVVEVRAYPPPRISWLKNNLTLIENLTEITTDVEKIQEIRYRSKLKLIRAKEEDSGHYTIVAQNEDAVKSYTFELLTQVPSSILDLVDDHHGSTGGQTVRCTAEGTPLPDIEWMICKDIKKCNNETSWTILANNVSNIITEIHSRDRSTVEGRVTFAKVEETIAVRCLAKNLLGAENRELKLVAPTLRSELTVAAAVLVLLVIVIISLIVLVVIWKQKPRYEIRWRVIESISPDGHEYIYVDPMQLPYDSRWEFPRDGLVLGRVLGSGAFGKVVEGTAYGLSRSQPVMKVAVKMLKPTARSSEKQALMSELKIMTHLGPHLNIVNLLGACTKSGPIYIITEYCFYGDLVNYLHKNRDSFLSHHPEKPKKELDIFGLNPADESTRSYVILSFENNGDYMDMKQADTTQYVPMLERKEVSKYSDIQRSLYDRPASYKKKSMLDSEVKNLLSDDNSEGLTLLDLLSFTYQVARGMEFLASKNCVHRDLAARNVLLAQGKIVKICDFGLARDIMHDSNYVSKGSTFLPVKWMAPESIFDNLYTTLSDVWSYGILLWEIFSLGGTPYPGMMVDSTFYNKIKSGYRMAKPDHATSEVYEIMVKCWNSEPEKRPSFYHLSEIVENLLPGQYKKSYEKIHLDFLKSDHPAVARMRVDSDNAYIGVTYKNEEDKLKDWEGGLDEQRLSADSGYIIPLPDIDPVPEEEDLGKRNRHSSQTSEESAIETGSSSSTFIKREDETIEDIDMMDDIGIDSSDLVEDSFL

[17] = biological target: Beta-adrenergic receptor kinase 1 (Homo sapiens, UniProt P25098); test: Inhibition of ADRBK1 (unknown origin)
[18] = Effect on Hexb gene expression in 5XFAD mouse hippocampus at 1200 ppm administered as rodent chow starting from 1.5 months and measured after 7 months by RNA-Seq analysis (reference value: 90.736 to 123.2 RPKM); format: functional; conditions: route po, time 5.5 months, 4015 h
[19] = biological target: T1, Macrophage colony-stimulating factor 1 receptor (Mus musculus) (UniProt P09581); test: In vivo inhibition of CSF1R in wildtype mouse assessed as number of GFAP positive cell per FOV in somatosensory cortex at 1200 ppm administered as rodent chow for 10 to 24 weeks by immunolabelling based confocal microscopic analysis (reference value: 4 to 34); format: functional; conditions: route po, time 10-24 weeks
T1 sequence (whole entry): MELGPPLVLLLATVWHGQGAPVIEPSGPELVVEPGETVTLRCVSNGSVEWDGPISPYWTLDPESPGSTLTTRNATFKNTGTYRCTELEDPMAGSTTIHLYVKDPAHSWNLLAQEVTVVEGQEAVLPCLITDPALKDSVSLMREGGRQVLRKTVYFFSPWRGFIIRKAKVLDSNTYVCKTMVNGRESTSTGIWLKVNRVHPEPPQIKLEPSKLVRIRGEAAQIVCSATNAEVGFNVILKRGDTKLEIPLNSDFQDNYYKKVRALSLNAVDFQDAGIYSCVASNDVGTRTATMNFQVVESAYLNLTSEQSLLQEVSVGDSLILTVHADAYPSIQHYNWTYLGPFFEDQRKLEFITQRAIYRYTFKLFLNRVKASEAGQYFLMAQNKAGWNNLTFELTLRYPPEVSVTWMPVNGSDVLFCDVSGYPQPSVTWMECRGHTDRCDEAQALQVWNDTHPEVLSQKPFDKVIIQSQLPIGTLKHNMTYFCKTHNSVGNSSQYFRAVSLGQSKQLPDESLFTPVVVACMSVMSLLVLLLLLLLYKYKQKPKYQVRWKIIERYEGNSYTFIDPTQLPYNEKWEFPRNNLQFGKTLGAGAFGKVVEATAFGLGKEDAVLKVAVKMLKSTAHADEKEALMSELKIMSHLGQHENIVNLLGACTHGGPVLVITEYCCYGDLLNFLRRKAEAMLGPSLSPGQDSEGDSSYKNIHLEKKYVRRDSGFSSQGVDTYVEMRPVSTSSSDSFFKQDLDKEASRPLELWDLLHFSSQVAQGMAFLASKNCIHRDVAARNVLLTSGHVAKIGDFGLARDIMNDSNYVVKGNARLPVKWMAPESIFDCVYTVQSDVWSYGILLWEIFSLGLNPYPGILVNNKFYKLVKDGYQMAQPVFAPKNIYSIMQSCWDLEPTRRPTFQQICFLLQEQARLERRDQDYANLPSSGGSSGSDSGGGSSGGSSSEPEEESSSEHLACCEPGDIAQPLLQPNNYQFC

[20] = Toxicity in wildtype mouse assessed as number of closed arm entries at 1200 ppm administered as rodent chow for 10 to 24 weeks by Elevated plus maze test (reference value: 11 to 33); conditions: in vivo, po, time 10-24 weeks
[21] = biological target: Receptor-type tyrosine-protein kinase FLT3 (Homo sapiens, UniProt P36888); test: Inhibition of FLT3 (unknown origin)
Chain of Receptor-type tyrosine-protein kinase FLT3 (P36888 whole entry): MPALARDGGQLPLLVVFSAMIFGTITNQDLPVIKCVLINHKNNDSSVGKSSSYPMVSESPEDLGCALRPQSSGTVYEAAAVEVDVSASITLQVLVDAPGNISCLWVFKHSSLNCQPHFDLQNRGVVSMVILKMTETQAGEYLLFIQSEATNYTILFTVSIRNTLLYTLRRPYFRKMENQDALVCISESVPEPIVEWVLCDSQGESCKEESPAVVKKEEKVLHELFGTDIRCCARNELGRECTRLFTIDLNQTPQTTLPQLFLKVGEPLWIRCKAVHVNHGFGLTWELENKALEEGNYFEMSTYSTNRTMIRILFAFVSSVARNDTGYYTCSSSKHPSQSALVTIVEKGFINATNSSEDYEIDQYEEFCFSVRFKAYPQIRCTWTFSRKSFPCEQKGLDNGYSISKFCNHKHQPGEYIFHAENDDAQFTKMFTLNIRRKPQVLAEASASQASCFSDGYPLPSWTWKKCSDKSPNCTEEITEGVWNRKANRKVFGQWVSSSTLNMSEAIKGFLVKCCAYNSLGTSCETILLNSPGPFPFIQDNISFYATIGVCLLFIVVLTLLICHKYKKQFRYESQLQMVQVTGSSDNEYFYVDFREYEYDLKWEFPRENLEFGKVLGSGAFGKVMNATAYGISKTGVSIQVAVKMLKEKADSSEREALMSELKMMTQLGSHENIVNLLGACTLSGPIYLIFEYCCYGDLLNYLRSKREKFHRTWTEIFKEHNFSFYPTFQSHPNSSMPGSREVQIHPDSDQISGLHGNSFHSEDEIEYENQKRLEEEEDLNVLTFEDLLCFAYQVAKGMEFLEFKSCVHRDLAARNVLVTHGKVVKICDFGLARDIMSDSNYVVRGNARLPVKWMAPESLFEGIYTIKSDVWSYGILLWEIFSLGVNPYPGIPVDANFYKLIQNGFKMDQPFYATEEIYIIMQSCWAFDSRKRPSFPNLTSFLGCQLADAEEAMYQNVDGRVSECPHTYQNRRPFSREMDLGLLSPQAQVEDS

[22] = Ratio of drug concentration in 5XFAD mouse brain to plasma at 1200 ppm administered as rodent chow for 180 days; format: ADME, cell-free; conditions: brain and plasma, route po, time 180 day, read-out: BPR

Work on `FC(F)(F)c1ccc(CNc2ccc(Cc3c[nH]c4ncc(Cl)cc34)cn2)cn1` [PEXIDARTINIB] yielded a concentration at 2555 h [1] of 158 µM.

Compound `COc1ncc(F)cc1CNc1ccc(Cc2c[nH]c3ncc(C)cc23)c(F)n1` [PLX-5622] has an Activity (Mus musculus [2]) of 56.036%, an AUC at 4320 h [3] of 218 µg·h/mL and a Cmax [4] of 15600 ng/mL. It also gave an Activity [5] of 0 RPKM, an IC50 [6] greater than 1 µM and an IC50 [7] greater than 1 µM. The IC50 [8] was greater than 1 µM, the IC50 [9] was greater than 1 µM and the Activity (Mus musculus [10]) was “inactive”. The concentration at 336 h [11] was 4340 ng/mL, the Flu intensity (Mus musculus [12]) was 0.249 a.u and the Activity (Mus musculus [13]) was 0. For the same compound, the Activity (Mus musculus [14]) was “Active”, the Vd [15] was 1 L/kg and the IC50 [16] was greater than 1 µM. For the same compound, the IC50 [17] was greater than 1 µM, the Activity [18] was 16.382 RPKM and the Activity [19] was 5. The Activity [20] was 14, the IC50 [21] was 0.39 µM and the Kp at 4320 h [22] was 0.26.
